Results as given in PubChem BioAssay AID588818 (Broad Institute, 2011).

Test system: ldlA[mSR-BI] cells, [3H]cholesterol efflux to HDL
Test: SR-BI cellular [3H]cholesterol release modulation – ldlA[mSR-BI] cells, powder samples, mechanism study for SR-BI HDL uptake inhibitor project, late-stage follow-up (AID 588818)
Settings: at 1 µM; stronger effect = lower value
Procedure, shortened: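 Material: ldlA[mSR-BI] cells carrying a [3H]cholesterol label | Also added: HDL, 100 µg/mL final | Timing: 1 h compound pretreatment, 2 h HDL efflux | Measured by: Liquid scintillation counting of [3H]cholesterol in medium and cells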

Structure (SMILES)	cholesterol efflux relative to neutral control [%]
COc1ccc(-c2nnn(CC(=O)N(C3CCCCC3)C(C)C(=O)NC3CCCC3)n2)cc1OC (stereo not given)	13.1
CCOC(=O)N1CCC(NC(=O)c2ccc3c(c2)N(Cc2ccc(F)cc2)CCS3)CC1	14.1
CCC(=O)N1CCc2cc(-c3csc(NC(=O)c4ccco4)n3)ccc21	11.5
O=C(Nc1ccc(-c2nc3cc(NC(=O)c4ccc(NC(=O)c5cccc6ccccc56)cc4)ccc3[nH]2)cc1)c1ccc(NC(=O)c2cccc3ccccc23)cc1	10.3
O=C(Nc1ccc(-c2nc3cc(NC(=O)c4ccccc4[N+](=O)[O-])ccc3o2)cc1)c1ccccc1[N+](=O)[O-]	5.29
